Results taken from ChEMBL document CHEMBL1156919, “Synthesis and induction of apoptosis signaling pathway of ent-kaurane derivatives” (Bioorg Med Chem, 2010).

The compounds below were run on RAW264.7 (assay: Cytotoxicity against mouse RAW264.7 cells assessed as reduction in cell viability after 24 hrs by MTT assay). Conditions: RAW264.7, 24 h.
Type: functional, cell-based
In short: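 RAW 264.7 mouse macrophage line kept in RPMI 1640 with 10% FBS, L-glutamine and antibiotics. Treated with 1–100 μM for 24 h, then MTT at 37 °C for 4 h. Formazan taken up in DMSO and read at 540 nm. Triplicate, at least three independent experiments. IC50 is the concentration giving 50% loss of viability relative to untreated cells.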

Question: How did the IC50 turn out when `C=C1[C@@H]2CC=C3[C@@](CC[C@@H]4[C@](C)(C(=O)OC)CCC[C@@]34C)(C2)[C@H]1OC(C)=O` was run?
Answer: 35 µM

Question: For `COC(=O)[C@]1(C)CCC[C@@]2(C)[C@@H]3CC[C@@H]4C[C@@]3(CC[C@@H]21)C[C@H]4C=O`, which IC50 is on record?
Answer: > 100 µM

Question: `COC(=O)[C@]1(C)CCC[C@@]2(C)[C@@H]3CC[C@@H]4C[C@]3(C=C4C)CC[C@@H]21` was tested. Which IC50 did it give?
Answer: 100 µM

Question: With `COC(=O)[C@]1(C)CCC[C@@]2(C)[C@@H]3CC[C@@H]4C[C@@]3(CC[C@@H]21)C[C@@]4(C)Cl` as the compound, how does the IC50 read?
Answer: > 100 µM

Question: `COC(=O)[C@]1(C)CCC[C@@]2(C)[C@@H]3CC[C@@H]4C[C@@]3(CC[C@@H]21)C[C@H]4/C=N/O` was tested. Which IC50 did it give?
Answer: 35 µM

Question: How did the IC50 turn out when `C=C1C[C@@]23CC[C@H]4[C@@](C)(CCC[C@@]4(C)C(=O)O)[C@@H]2CC[C@@H]1C3` [KAURENOIC ACID] was run?
Answer: > 100 µM

Question: For `C=C1[C@@H]2CC[C@H]3[C@]4(C)CCC[C@@](C)(C(=O)O)[C@H]4CC[C@]3(C2)[C@H]1O`, which IC50 is on record?
Answer: > 100 µM

Question: `C=C1C[C@@]23CC[C@@H]4[C@](C)(C(=O)OC)CCC[C@@]4(C)C2=CC[C@@H]1C3` [GRANDIFLORENIC ACID METHYL ESTER] was tested. Which IC50 did it give?
Answer: 35 µM

Question: Which IC50 does the source give for `C=C1C[C@@]23CC[C@@H]4[C@](C)(CO)CCC[C@@]4(C)C2=CC[C@@H]1C3` here?
Answer: 35 µM

Question: With `C=C1C[C@@]23CC[C@@H]4[C@](C)(CO)CCC[C@@]4(C)[C@@H]2CC[C@@H]1C3` as the compound, how does the IC50 read?
Answer: > 100 µM

Question: For `COC(=O)[C@]1(C)CCC[C@@]2(C)[C@@H]3CC[C@@H]4C[C@@]3(CC[C@@H]21)C(=O)[C@H]4CCc1ccccc1`, which IC50 is on record?
Answer: > 100 µM

Question: With `COC(=O)[C@]1(C)CCC[C@@]2(C)[C@@H]3CC[C@@H]4C[C@@]3(CC[C@@H]21)C[C@@]4(C)O` as the compound, how does the IC50 read?
Answer: 25 µM

Question: How did the IC50 turn out when `COC(=O)[C@]1(C)CCCC2(C)[C@@H]3CC[C@@H]4C[C@@]3(CC[C@@H]21)C[C@]41CO1` (some centres undefined) was run?
Answer: > 100 µM

Question: Which IC50 does the source give for `C=C1C[C@@]23CC[C@H]4[C@@](C)(CCC[C@@]4(C)C(=O)OC)[C@@H]2CC[C@@H]1C3` [KAURENOIC ACID METHYL ESTER] here?
Answer: 75 µM

Question: Which IC50 does the source give for `C=C1C[C@@]23CC[C@H]4[C@@](C)(CCC[C@@]4(C)C(=O)OCc4ccccc4)[C@@H]2CC[C@@H]1C3` [KAURENOIC ACID BENZYL ESTER] here?
Answer: 25 µM

Question: Which IC50 does the source give for `COC(=O)[C@]1(C)CCC[C@@]2(C)[C@@H]3CC[C@@H]4C[C@@]3(CC[C@@H]21)C[C@H]4C` [DIHYDRO KAURENOIC ACID METHYL ESTER] here?
Answer: 75 µM

Question: For `COC(=O)[C@]1(C)CCC[C@@]2(C)[C@@H]3CC[C@@H]4C[C@@]3(CC[C@@H]21)C(=O)C41CCN=N1` (some centres undefined), which IC50 is on record?
Answer: 100 µM

Question: For `C=C1C[C@@]23CC[C@@H]4[C@](C)(C(=O)O)CCC[C@@]4(C)C2=CC[C@@H]1C3` [GRANDIFLORENIC ACID], which IC50 is on record?
Answer: 15 µM

Question: `C=C1C[C@@]23CC[C@@H]4[C@](C)(C(=O)OCc5ccccc5)CCC[C@@]4(C)C2=CC[C@@H]1C3` [GRANDIFLORENIC ACID BENZYL ESTER] was tested. Which IC50 did it give?
Answer: 65 µM

Question: For `COC(=O)[C@]1(C)CCC[C@@]2(C)C3=CC[C@@H]4C[C@@]3(CC[C@H]12)C[C@]4(O)CO`, which IC50 is on record?
Answer: 25 µM

Question: With `COC(=O)[C@]1(C)CCC[C@@]2(C)[C@@H]3CC[C@@H]4C[C@@]3(CC[C@@H]21)C[C@@]4(C)OC` as the compound, how does the IC50 read?
Answer: > 100 µM

Question: With `C=C1[C@@H]2CC[C@H]3[C@]4(C)CCC[C@@](C)(C(=O)OC)[C@H]4CC[C@]3(C2)[C@H]1O` as the compound, how does the IC50 read?
Answer: > 100 µM

Question: For `COC(=O)[C@]1(C)CCC[C@@]2(C)[C@@H]3CC[C@@H]4C[C@]3(C=C4C=O)CC[C@@H]21`, which IC50 is on record?
Answer: 25 µM

Question: `COC(=O)[C@]1(C)CCCC2(C)[C@@H]3CC[C@@H]4C[C@@]3(CC[C@@H]21)C[C@@]41CO1` (some centres undefined) was tested. Which IC50 did it give?
Answer: > 100 µM

Question: How did the IC50 turn out when `C=C1[C@@H]2CC[C@H]3[C@]4(C)CCC[C@@](C)(C(=O)O)[C@H]4CC[C@]3(C2)[C@H]1OC(C)=O` was run?
Answer: 25 µM

Question: Which IC50 does the source give for `C=C1C(=O)[C@@]23CC[C@H]4[C@@](C)(CCC[C@@]4(C)C(=O)O)[C@@H]2CC[C@@H]1C3` here?
Answer: 35 µM

Question: With `C=C1[C@@H]2CC=C3[C@@](CC[C@@H]4[C@](C)(C(=O)OC)CCC[C@@]34C)(C2)[C@H]1O` as the compound, how does the IC50 read?
Answer: > 100 µM

Question: `C=C1[C@@H]2CC[C@H]3[C@]4(C)CCC[C@@](C)(C(=O)OC)[C@H]4CC[C@]3(C2)[C@H]1OC(C)=O` was tested. Which IC50 did it give?
Answer: 25 µM

Question: `COC(=O)[C@]1(C)CCC[C@@]2(C)[C@@H]3CC[C@@H]4C[C@@]3(CC[C@@H]21)C[C@]4(O)CO` was tested. Which IC50 did it give?
Answer: 10 µM
